According to ChEMBL document CHEMBL4261575, “Structure-guided approach identifies a novel class of HIV-1 ribonuclease H inhibitors: binding mode insights through magnesium complexation and site-directed mutagenesis studies” (Medchemcomm, 2018):
The source made the active and inactive calls. The rule behind the calls is not given here.

How the values were obtained:
[1] = target: Human immunodeficiency virus type 1 reverse transcriptase (Human immunodeficiency virus 1, UniProt Q72547, A502F); experiment: Inhibition of HIV1 group M subtype B reverse transcriptase p66 A502F mutant RNase H activity using 18-nucleotide 3'-fluorescein-labeled RNA/5'-[…]-labeled DNA hybrid as substrate after 1 hr by fluorescence assay; set-up: species or system HIV-1 group M
Method in brief: (§1)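 Mutations were introduced into the p66 subunit of subtype B RT. Enzyme amounts were set within the linear range: R448A 37.5 ng, N474A 62.5 ng, A502F 100 ng, R557A 75 ng. Buffer was 50 mM Tris-HCl pH 7.8, 6 mM MgCl2, 1 mM DTT, 80 mM KCl, with 0.25 μM fluorescein/dabcyl hybrid and water-diluted inhibitor. Incubation 1 h at 37 °C, EDTA stop, read at 490/528 nm.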

[2] = Selectivity ratio of IC50 for HIV1 group M subtype B reverse transcriptase p66 R557A mutant RNase H activity to IC50 for HIV1 reverse transcriptase RNase H activity
[3] = target: Human immunodeficiency virus type 1 reverse transcriptase (Human immunodeficiency virus 1, UniProt Q72547, R448A); experiment: Inhibition of HIV1 group M subtype B reverse transcriptase p66 R448A mutant RNase H activity using 18-nucleotide 3'-fluorescein-labeled RNA/5'-[…]-labeled DNA hybrid as substrate after 1 hr by fluorescence assay; set-up: species or system HIV-1 group M; method in brief: as §1
[4] = system: Human immunodeficiency virus 1; experiment: Antiviral activity against HIV1 assessed as inhibition of viral replication at 40 uM by cell-based assay; assay type: functional, organism-based
[5] = target: Human immunodeficiency virus type 1 reverse transcriptase (Human immunodeficiency virus 1, UniProt Q72547, N474A); experiment: Inhibition of HIV1 group M subtype B reverse transcriptase p66 N474A mutant RNase H activity using 18-nucleotide 3'-fluorescein-labeled RNA/5'-[…]-labeled DNA hybrid as substrate after 1 hr by fluorescence assay; set-up: species or system HIV-1 group M; method in brief: as §1
[6] = Binding affinity to Mg2+ at 3 x 10^-5 M to 8 x 10^-5 M by UV-Vis spectrophotometric method
Method in brief: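 UV-vis spectrophotometric titration of the compound in absolute ethanol with MgCl2, read in a quartz cuvette with a 1 cm path. MgCl2 was diluted in absolute ethanol to 13 stock solutions spanning 4 10–5 to 0.2 M (stock concentrations). Spectra were recorded across increasing Mg2+ levels, and isosbestic points were used to judge complexation equilibria. Each experiment was done in triplicate.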

[7] = target: Human immunodeficiency virus type 1 reverse transcriptase (Human immunodeficiency virus 1, UniProt Q72547); experiment: Inhibition of HIV1 reverse transcriptase RNase H activity using 18-nucleotide 3'-fluorescein-labeled RNA/5'-[…]-labeled DNA hybrid as substrate after 1 hr by fluorescence assay
Method in brief: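 Polymerase-independent RNase H assay with 20 ng wild-type RT in 50 mM Tris-HCl pH 7.8, 6 mM MgCl2, 1 mM DTT and 80 mM KCl. Substrate was 0.25 μM RNA/DNA hybrid with a fluorescein-labelled RNA and a dabcyl-labelled DNA. Inhibitor was diluted in water over increasing concentrations. Incubation 1 h at 37 °C, stopped with EDTA, read at 490/528 nm. IC50 was averaged over three independent experiments.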

[8] = target: Human immunodeficiency virus type 1 reverse transcriptase (Human immunodeficiency virus 1, UniProt Q72547, R557A); experiment: Inhibition of HIV1 group M subtype B reverse transcriptase p66 R557A mutant RNase H activity using 18-nucleotide 3'-fluorescein-labeled RNA/5'-[…]-labeled DNA hybrid as substrate after 1 hr by fluorescence assay; set-up: species or system HIV-1 group M; method in brief: as §1
[9] = Selectivity ratio of IC50 for HIV1 group M subtype B reverse transcriptase p66 A502F mutant RNase H activity to IC50 for HIV1 reverse transcriptase RNase H activity
[10] = Selectivity ratio of IC50 for HIV1 group M subtype B reverse transcriptase p66 R448A mutant RNase H activity to IC50 for HIV1 reverse transcriptase RNase H activity
[11] = Selectivity ratio of IC50 for HIV1 group M subtype B reverse transcriptase p66 N474A mutant RNase H activity to IC50 for HIV1 reverse transcriptase RNase H activity
[12] = target: Human immunodeficiency virus type 1 reverse transcriptase (Human immunodeficiency virus 1) (UniProt Q72547); experiment: Inhibition of HIV1 reverse transcriptase RNase H activity using 18-nucleotide 3'-fluorescein-labeled RNA/5'-[…]-labeled DNA hybrid as substrate assessed as remaining activity at 100 uM after 1 hr by fluorescence assay relative to control
Method in brief: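 Wild-type RT (20 ng) RNase H reaction in Tris-HCl pH 7.8 buffer with 6 mM MgCl2, 1 mM DTT and 80 mM KCl. Substrate was 0.25 μM fluorescein/dabcyl RNA/DNA hybrid, with compound at 100 μM. Incubation 1 h at 37 °C, EDTA stop, fluorescence at 490/528 nm. Activity is given as percentage of control.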

[13] = (§2) Binding affinity to Mg2+ assessed as hyperchromic effect at 3 x 10^-5 M to 8 x 10^-5 M by UV-Vis spectrophotometric method
Method in brief: (§3)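 UV-vis titration with MgCl2 in a 1 cm quartz cuvette. MgCl2 was diluted in absolute ethanol to 13 stock solutions spanning 4 10–5 to 0.2 M. Spectra were followed for absorbance changes and isosbestic points. Each experiment was done in triplicate.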

[14] = as §2; method in brief: as §3; remark: listed apart in the source

SMILES: COc1cc(N2CCCC2)c(OC)cc1/C=C1/NC(=O)NC1=O
- IC50 [1]: 32.5 µM
- Ratio IC50 [2]: 2.2
- IC50 [3]: 11 µM
- inhibition [4]: inactive
- IC50 [5]: > 300 µM
- Activity [6]: Active
- IC50 [7]: 9.35 µM
- IC50 [8]: 20.5 µM
- Ratio IC50 [9]: 3.5
- Ratio IC50 [10]: 1.2
- Ratio IC50 [11]: > 32

SMILES: CCOc1cccc(/C=C2\SC(=O)NC2=O)c1O
- Activity [12]: 60%
- IC50 [7]: > 100 µM

SMILES: Cc1cc(/C=C2\NC(=O)NC2=O)c(C)n1-c1ccc(OCc2ccc(Cl)cc2Cl)cc1
- Activity [6]: inactive
- IC50 [7]: 8.73 µM

SMILES: CCOc1cc(/C=C2\NC(=O)NC2=O)c(Cl)cc1OC
- Activity [12]: 70%
- IC50 [7]: > 100 µM

SMILES: COc1cc(/C=N/NC(=O)COc2cccc(C)c2)c(O)c([N+](=O)[O-])c1
- Activity [12]: 59.4%
- IC50 [7]: > 100 µM

SMILES: C[S+]([O-])CCC(NS(=O)(=O)c1ccccc1)C(=O)O (configuration not stated)
- Activity [12]: 86%
- IC50 [7]: > 100 µM

SMILES: NNC(=O)c1cccc(Cn2cc(Br)c([N+](=O)[O-])n2)c1
- Activity [12]: 94.6%
- IC50 [7]: > 100 µM

SMILES: NNC(=O)C12CC3CC(C1)CC(n1cnc(Cl)n1)(C3)C2
- Activity [12]: 73.4%
- IC50 [7]: > 100 µM

SMILES: CCCCC(CC)CN1C(=O)C(O)=C(C(C)=O)C1c1ccco1 (configuration not stated)
- Activity [12]: 77.5%
- IC50 [7]: > 100 µM

SMILES: CCOc1cc(/C=C2\SC(=S)N(c3ccccc3)C2=O)cc([N+](=O)[O-])c1O
- Activity [13]: Active
- IC50 [1]: 26.3 µM
- Ratio IC50 [2]: 1.5
- Activity [14]: Active
- IC50 [3]: 11.3 µM
- inhibition [4]: inactive
- IC50 [5]: 146 µM
- Activity [6]: Active
- IC50 [7]: 12.8 µM
- IC50 [8]: 18.6 µM
- Ratio IC50 [9]: 2.1
- Ratio IC50 [10]: 0.9
- Ratio IC50 [11]: 11.4

SMILES: COC(=O)c1c(-c2cccs2)csc1NC(=O)C1CC=CCC1C(=O)O (configuration not stated)
- Activity [12]: 93%
- IC50 [7]: > 100 µM

SMILES: Cc1ccc(C2CC2C(=O)NN)cc1 (configuration not stated)
- Activity [12]: 83.5%
- IC50 [7]: > 100 µM

SMILES: CCOc1ccc(/C=C2\NC(=O)NC2=O)c(Cl)c1OC
- IC50 [7]: 84.2 µM

SMILES: COc1ccccc1NC(=O)C1CCCCC1(C)C(=O)O (configuration not stated)
- IC50 [7]: 61.2 µM

SMILES: CCCOC(=O)CNc1n[nH]c(=O)[nH]c1=O
- Activity [12]: 89.1%
- IC50 [7]: > 100 µM

SMILES: Cc1cccc(OCC(=O)NC(Cc2ccccc2)C(=O)O)c1 (configuration not stated)
- Activity [12]: 87.2%
- IC50 [7]: > 100 µM

SMILES: Cc1cc(/C=C2\SC(=N)NC2=O)c(C)n1-c1ccc(Cl)cc1
- Activity [6]: inactive
- IC50 [7]: 16.1 µM

SMILES: O=C(O)C1Sc2[nH]c(=O)sc2C2c3ccccc3OC(=O)C12 (configuration not stated)
- Activity [12]: 80%
- IC50 [7]: > 100 µM

SMILES: CC(C)c1ccc(O)c(=O)c(O)c1 [BETA-THUJAPLICINOL]
- IC50 [1]: 0.17 µM
- Ratio IC50 [2]: 1.05
- IC50 [3]: 0.14 µM
- IC50 [5]: 0.1 µM
- IC50 [8]: 0.21 µM
- Ratio IC50 [9]: 0.85
- Ratio IC50 [10]: 0.7
- Ratio IC50 [11]: 0.5

SMILES: Cc1ccc(C2NC(=O)C(O)=C2C(=O)c2cccs2)cc1 (configuration not stated)
- Activity [12]: 81.8%
- IC50 [7]: > 100 µM

SMILES: CC1=C(C(=O)O)N2C(=O)C(NC(=O)c3ccn(C)n3)C2SC1 (configuration not stated)
- Activity [12]: 80%
- IC50 [7]: > 100 µM

SMILES: Cc1cc(/C=C2\SC(N)=NC2=O)c(C)n1-c1ccc(F)cc1
- Activity [6]: inactive
- IC50 [7]: 12.3 µM

SMILES: O=C1NC(=O)/C(=C/c2ccc(Cl)c(Cl)c2)S1
- Activity [12]: 80.5%
- IC50 [7]: > 100 µM

SMILES: CCOC(=O)C12CC(OC3CCCCC3)C1(c1ccccc1)NC(=O)C2=O (configuration not stated)
- Activity [12]: 80.4%
- IC50 [7]: > 100 µM

SMILES: COc1cccc(/C=C2\NC(=O)NC2=O)c1-c1ccc(OC(=O)Nc2ccccc2)cc1
- IC50 [7]: 28.1 µM

SMILES: CCOc1ccc(/C=C2\SC(=O)NC2=O)cc1OCc1ccc(Cl)c(Cl)c1
- IC50 [1]: 26.7 µM
- Ratio IC50 [2]: 2.5
- IC50 [3]: 7.01 µM
- inhibition [4]: inactive
- IC50 [5]: > 300 µM
- Activity [6]: inactive
- IC50 [7]: 5.17 µM
- IC50 [8]: 12.5 µM
- Ratio IC50 [9]: 5.3
- Ratio IC50 [10]: 1.4
- Ratio IC50 [11]: > 59

SMILES: CCCc1cc2c(cc1/C=C1\NC(=O)NC1=O)OCO2
- IC50 [7]: 91.6 µM

SMILES: CCN1C(=O)/C(=C/c2ccc(O)c([N+](=O)[O-])c2)SC1=S
- Activity [12]: 65.5%
- IC50 [7]: > 100 µM

SMILES: Cc1cc(/C=C2\NC(=O)NC2=O)cc(C)c1OCc1cccc([N+](=O)[O-])c1
- IC50 [7]: 17.8 µM

SMILES: COc1cc(NC(=O)C2CC(=O)N=C(N)S2)cc(OC)c1 (configuration not stated)
- Activity [12]: 74.5%
- IC50 [7]: > 100 µM

SMILES: O=C(CSc1nc2ccccc2o1)Nc1ncn[nH]1
- Activity [12]: 82.7%
- IC50 [7]: > 100 µM

SMILES: Cc1nc(N)sc1C(=O)N/N=C\c1ccc(O)c([N+](=O)[O-])c1
- Activity [12]: 55%
- IC50 [7]: > 100 µM

SMILES: CC(=O)c1cc2c(cc1NC(=O)CCC(=O)O)OCO2
- Activity [12]: 89.5%
- IC50 [7]: > 100 µM

SMILES: O=C(O)CCCC(=O)NC1CCCCCCC1
- Activity [12]: 76.3%
- IC50 [7]: > 100 µM

SMILES: CC(Oc1ccc(C(C)(C)C)cc1)C(=O)NN (configuration not stated)
- Activity [12]: 70.4%
- IC50 [7]: > 100 µM

SMILES: NC(=O)N(CCC(=O)O)c1ccc(Br)cc1
- Activity [12]: 84.5%
- IC50 [7]: > 100 µM

SMILES: CCc1nnc(NC(=O)C(=O)NCCOC(=O)c2ccccc2)s1
- Activity [12]: 77.9%
- IC50 [7]: > 100 µM

SMILES: O=C(N/N=C\c1cc([N+](=O)[O-])c(O)cc1O)c1ccccc1O
- IC50 [7]: 49.9 µM

SMILES: O=C(O)CC1CSc2ccccc2NC1=O (configuration not stated)
- Activity [12]: 76.5%
- IC50 [7]: > 100 µM

SMILES: COc1ccccc1/C=C/CN1CCNC(=O)C1CC(=O)O (configuration not stated)
- Activity [12]: 83.7%
- IC50 [7]: > 100 µM

SMILES: CCC(C)Oc1ccc(/C=C2\NC(=O)NC2=O)cc1 (configuration not stated)
- IC50 [7]: 52.8 µM

SMILES: O=C(OCCOCn1cc(Br)c(=O)[nH]c1=O)c1ccccc1
- Activity [12]: 69.1%
- IC50 [7]: > 100 µM

SMILES: O=C1Nc2ccccc2/C1=N\NC(=O)c1ccc(O)cc1O
- IC50 [7]: 36.4 µM

SMILES: O=C(O)COc1ccc(/C=C2\NC(=O)NC2=O)cc1I
- Activity [12]: 67.5%
- IC50 [7]: > 100 µM

SMILES: CSCCC(NS(=O)(=O)c1ccc2c(c1)NC(=O)C(C)O2)C(=O)O (configuration not stated)
- Activity [12]: 80.2%
- IC50 [7]: > 100 µM
